Data on 55 sequences can be found in the array DNA melting data of Ke et al. (doi:10.1101/2024.01.08.574731).

Series [1] is described as follows: folding enthalpy; higher = less favourable; fluorescence melt of hairpins on a sequencing array, two-state fit. The conditions noted are these: sodium 0.088 M. Put shortly: (§1)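 On a sequenced MiSeq flow cell, library hairpins with annealed Cy3 and quencher oligos were imaged for Cy3 fluorescence in 2.5 °C steps up to 60 °C, in 50 mM Na-HEPES pH 8.0, 25 mM NaCl. Normalisation used pre-quench Cy3 and control constructs. Bootstrapped two-state fits gave melting temperature and folding enthalpy, combined by inverse variance across four replicates and with fitted temperatures raised by 9.35 °C to match UV melts.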

The nature of series [2]: melting temperature; fluorescence melt of hairpins on a sequencing array, two-state fit, raised by 9.35 °C to match UV melts. The conditions noted are these: sodium 0.088 M. In outline: as §1

GCTATCGAAAGATGGAGC ((((((....)))..))): in series [1], the folding enthalpy is -15.9 kcal/mol. The Tm in series [2] was determined as 33.6 °C.
As to GCCGTCGGAAACGACGAC (.(((((....))))).), the folding enthalpy in series [1] was -13.3 kcal/mol. For the same sequence, in series [2], the Tm was determined as 54.8 °C.
Take GAAAGCGAAAGCTCATTC ((((((....)))..))): the folding enthalpy in series [1] is -8.68 kcal/mol. The Tm in series [2] is 23.9 °C.
Turning to GTTTTACGAAAGTAGAAC (((.(((....))).))), in series [1], the folding enthalpy is -29.2 kcal/mol. Also, the Tm in series [2] turned out to be 41.2 °C.
Regarding GTCAACGAAAGTTTGAC ((((((....))).))), the folding enthalpy in series [1] is -28.6 kcal/mol. Further, the Tm in series [2] turned out to be 46.9 °C.
Take GCCTTCCGAAAGGATGGC (((.(((....))).))): the folding enthalpy in series [1] is -42.1 kcal/mol. Also, the Tm in series [2] came to 62 °C.
Consider GGGCTCGAAAGAGGACCC ((((((....)))..))), for which the folding enthalpy in series [1] is -20.9 kcal/mol. Besides, in series [2], the Tm stood at 49.5 °C.
Take GCGACGATCGC ((((...)))): the folding enthalpy in series [1] was -13.6 kcal/mol. In addition, the Tm in series [2] turned out to be 42.4 °C.
For GATCATTTACATGATC ((((((....)))))), the folding enthalpy in series [1] is -35.2 kcal/mol. For the same sequence, the Tm in series [2] stood at 46.3 °C.
For GCTGATGGAAACATTGGC ((..(((....)))..)) the same measures were -31 kcal/mol and 36 °C.
Regarding GTCGCCGGAAACGGCAAC ((.((((....)))).)), the folding enthalpy in series [1] is -11.2 kcal/mol. For the same sequence, in series [2], the Tm stood at 47.1 °C.
In the case of GATGCCGGAAACGGTATC (((.(((....))).))), the folding enthalpy in series [1] is -42.9 kcal/mol. Besides, in series [2], the Tm amounted to 53.9 °C.
In the case of GATTACCGAAAGGTGATC (((.(((....))).))), the folding enthalpy in series [1] is -37.5 kcal/mol. In series [2], the Tm was 51.8 °C.
As to GATATGCGAAAGCAATC (((.(((....)))))), the folding enthalpy in series [1] is -10.7 kcal/mol. In addition, in series [2], the Tm came to 30 °C.
For GATCAGTAGGCTGATC ((((((....)))))) the same measures were -42.3 kcal/mol and 52.4 °C.
Take GCTATTGCGAAAGCAAGC (((..(((....)))))): in series [1], the folding enthalpy was -10.2 kcal/mol. Also, in series [2], the Tm was 42.2 °C.
Turning to TACCCGAAAGGGTA (((((....))))), in series [1], the folding enthalpy was -14.4 kcal/mol. Moreover, the Tm in series [2] was found to be 66.1 °C.
Regarding GATCGGGCCCCGATC ((((((...)))))), in series [1], the folding enthalpy is -44.1 kcal/mol. For the same sequence, the Tm in series [2] worked out at 57.5 °C.
As to GATCCTCGGCAGGATC ((((((....)))))), the folding enthalpy in series [1] was -29.4 kcal/mol. The Tm in series [2] was found to be 49.7 °C.
For GCCTGCGCGAAAGCGGGC (((..(((....)))))), in series [1], the folding enthalpy is -15.4 kcal/mol. Also, the Tm in series [2] was determined as 55.5 °C.
Turning to GAGCAACGAAAGTTCTC (((.(((....)))))), in series [1], the folding enthalpy is -20.1 kcal/mol. For the same sequence, in series [2], the Tm was 35.6 °C.
For the sequence GTGAGTGGAAACGCTTAC ((.((.(....).)).)), the folding enthalpy in series [1] is -16.2 kcal/mol. Also, in series [2], the Tm came out at 33.1 °C.
For the sequence GCGGTATCCCGC ((((....)))), the folding enthalpy in series [1] was -30.5 kcal/mol. For the same sequence, in series [2], the Tm came to 53.5 °C.
As for GTATACCGAAAGGTCTAC (((.(((....))).))), the folding enthalpy in series [1] is -22.4 kcal/mol. Besides, the Tm in series [2] worked out at 40.7 °C.
On to GTGCGGCGAAAGCCTCAC (((.(((....))).))), for which the folding enthalpy in series [1] is -29.4 kcal/mol. Moreover, the Tm in series [2] stood at 53.8 °C.
For the sequence GCGACGCGAAAGCATAGC ((.(.((....)).).)), in series [1], the folding enthalpy was -18.8 kcal/mol. Also, the Tm in series [2] is 62.7 °C.
For the sequence GCAGCGCGAAAGCGACGC ((..(((....)))..)), in series [1], the folding enthalpy is -18.4 kcal/mol. Moreover, the Tm in series [2] was 60.7 °C.
Turning to GAAGGCGGAAACGCCTCC (.(((((....))))).), the folding enthalpy in series [1] is -8.57 kcal/mol. Also, the Tm in series [2] was found to be 42.3 °C.
Take GGCTCTACGAAAGTAGCC (((..(((....)))))): in series [1], the folding enthalpy is -17.1 kcal/mol. Also, in series [2], the Tm was found to be 40.1 °C.
Take GTTTCACGAAAGTGAAC (((.(((....)))))): the folding enthalpy in series [1] is -14.4 kcal/mol. In addition, the Tm in series [2] came out at 49.4 °C.
The matching figures for GATCGTCGCACGATC ((((((...)))))): -37.9 kcal/mol and 58.2 °C.
GAGAGACGAAAGTCCCTC (((.(((....))).))): the folding enthalpy in series [1] is -25.8 kcal/mol. Besides, in series [2], the Tm is 44.9 °C.
In the case of GCGCAGCGAAAGCAACGC (((..((....))..))), the folding enthalpy in series [1] is -10.2 kcal/mol. Also, the Tm in series [2] stood at 49.6 °C.
GCAGAAGAAATTCTGC ((((((....)))))): in series [1], the folding enthalpy was -32.6 kcal/mol. Moreover, the Tm in series [2] was found to be 52.9 °C.
On to GATCCTGATCAGGATC ((((((....)))))), for which, in series [1], the folding enthalpy was -39.8 kcal/mol. Moreover, the Tm in series [2] stood at 56.1 °C.
On to GCTAGTCGAAAGACCAGC (((.(((....))).))), for which the folding enthalpy in series [1] is -26.6 kcal/mol. In series [2], the Tm stood at 47.3 °C.
For GTTTCGCGAAAGCGGAAC (((.(((....))).))), in series [1], the folding enthalpy was -23.4 kcal/mol. Moreover, the Tm in series [2] amounted to 59.2 °C.
As to GCCTTGCGAAAGCATTGC ((..(((....)))..)), the folding enthalpy in series [1] is -11.4 kcal/mol. Moreover, the Tm in series [2] is 48.2 °C.
With GCGCCCGAAAGGGATCGC ((((((....)))..))), the folding enthalpy in series [1] is -20.4 kcal/mol. Further, the Tm in series [2] stood at 51.8 °C.
As to GGGGACGAAAGTCACCC ((((((....))).))), in series [1], the folding enthalpy was -17.6 kcal/mol. Also, the Tm in series [2] was found to be 65.7 °C.
For the sequence GCGCTAGGAAACTAGTGC ((.((((....)))).)), in series [1], the folding enthalpy was -44.7 kcal/mol. Further, the Tm in series [2] was 53.3 °C.
Regarding GGGCTACGAAAGTATCCC (((.(((....))).))), the folding enthalpy in series [1] is -29.9 kcal/mol. In addition, the Tm in series [2] worked out at 48.4 °C.
As for GTATTCACGAAAGTGTAC (((..(((....)))))), the folding enthalpy in series [1] is -9.14 kcal/mol. In addition, in series [2], the Tm stood at 25.8 °C.
The matching figures for GATCTGCATACAGATC ((((((....)))))): -43.2 kcal/mol and 52.1 °C.
GATCTGCGAACAGATC ((((((....)))))): the folding enthalpy in series [1] is -33.5 kcal/mol. In addition, in series [2], the Tm was 49.4 °C.
Take GGCTTACGAAAGTAGGCC (((.(((....))).))): the folding enthalpy in series [1] is -43.6 kcal/mol. Besides, in series [2], the Tm is 60.1 °C.
On to GCACACGAAAGTGATTGC ((((((....)))..))), for which the folding enthalpy in series [1] is -18.5 kcal/mol. In series [2], the Tm came to 39.8 °C.
For GAAGGTGAAAACCTTC ((((((....)))))) the same measures were -28.7 kcal/mol and 57.2 °C.
Turning to GCGTTGCGAAAGCACCGC (((.(((....))).))), the folding enthalpy in series [1] is -47.7 kcal/mol. Moreover, in series [2], the Tm came out at 59.1 °C.
Regarding GAGAGGGGAAACCCCCTC (((.(((....))).))), the folding enthalpy in series [1] was -14.9 kcal/mol. Besides, the Tm in series [2] was 47.9 °C.
For the sequence GGCACAACGAAAGTTGCC (((..(((....)))))), in series [1], the folding enthalpy was -16.4 kcal/mol. Also, the Tm in series [2] was determined as 44.2 °C.
For GGAGAGGGAAACCTCCCC ((.((((....)))).)) the same measures were -16.2 kcal/mol and 39.9 °C.
In the case of GTTCCAGGAAACTGAAAC (((.(((....))).))), in series [1], the folding enthalpy was -19.4 kcal/mol. Moreover, in series [2], the Tm was 30.4 °C.
As for GACTCTGGAAACAGAGTC (((((((....))))))), the folding enthalpy in series [1] is -34.3 kcal/mol. Also, the Tm in series [2] turned out to be 63.9 °C.
Take GCTTCCGAAAGGAAAAGC ((((((....)))..))): the folding enthalpy in series [1] is -17.6 kcal/mol. For the same sequence, in series [2], the Tm is 49.7 °C.
